# Columns and labels:
# [1] = target: T1, Alpha-1A adrenergic receptor (Homo sapiens, UniProt P35348); assay: Binding affinity towards Alpha-1A adrenergic receptor
# T1 sequence (P35348 whole entry): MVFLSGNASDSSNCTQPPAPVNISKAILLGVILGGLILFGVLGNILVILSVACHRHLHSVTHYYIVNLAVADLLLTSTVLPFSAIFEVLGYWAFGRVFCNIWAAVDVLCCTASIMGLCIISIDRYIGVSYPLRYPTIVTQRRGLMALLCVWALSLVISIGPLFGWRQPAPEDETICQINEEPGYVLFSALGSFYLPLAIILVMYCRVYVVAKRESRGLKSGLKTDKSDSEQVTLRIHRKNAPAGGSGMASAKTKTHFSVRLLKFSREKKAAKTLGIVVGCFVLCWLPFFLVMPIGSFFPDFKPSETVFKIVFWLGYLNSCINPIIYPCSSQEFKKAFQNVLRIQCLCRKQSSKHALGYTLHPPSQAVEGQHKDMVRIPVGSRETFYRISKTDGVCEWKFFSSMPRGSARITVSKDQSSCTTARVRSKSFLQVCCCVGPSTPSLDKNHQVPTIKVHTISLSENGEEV
# Outline: (§1)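 Human α1A-, α1B- or α1D-AR stably expressed in HEK293 cells (calcium phosphate transfection, subclones chosen for high expression); membranes from scraped, homogenized cells spun at 30000g. Three experiments in duplicate, mean ± SE.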
# [2] = target: T2, Alpha-1D adrenergic receptor (Homo sapiens, UniProt P25100); assay: Binding affinity towards Alpha-1D adrenergic receptor; outline: as §1
# T2 sequence (P25100 whole entry): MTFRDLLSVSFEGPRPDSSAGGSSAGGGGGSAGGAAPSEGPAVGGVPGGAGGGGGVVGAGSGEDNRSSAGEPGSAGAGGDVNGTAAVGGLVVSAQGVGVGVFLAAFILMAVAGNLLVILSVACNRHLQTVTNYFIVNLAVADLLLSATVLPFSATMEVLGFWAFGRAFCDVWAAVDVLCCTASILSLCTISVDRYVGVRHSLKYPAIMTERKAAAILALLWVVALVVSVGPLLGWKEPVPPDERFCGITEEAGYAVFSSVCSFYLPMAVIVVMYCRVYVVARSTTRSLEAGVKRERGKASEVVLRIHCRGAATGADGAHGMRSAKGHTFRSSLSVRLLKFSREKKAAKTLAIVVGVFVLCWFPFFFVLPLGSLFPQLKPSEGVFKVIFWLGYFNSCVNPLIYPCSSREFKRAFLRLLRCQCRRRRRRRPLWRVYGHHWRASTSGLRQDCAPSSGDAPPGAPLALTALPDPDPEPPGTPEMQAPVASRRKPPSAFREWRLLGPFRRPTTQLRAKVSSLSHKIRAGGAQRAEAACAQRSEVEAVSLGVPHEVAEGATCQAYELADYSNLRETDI
# [3] = target: T3, Alpha-1B adrenergic receptor (Homo sapiens, UniProt P35368); assay: In vitro binding affinity at human Alpha-1B adrenergic receptor.; outline: as §1
# T3 sequence (P35368 whole entry): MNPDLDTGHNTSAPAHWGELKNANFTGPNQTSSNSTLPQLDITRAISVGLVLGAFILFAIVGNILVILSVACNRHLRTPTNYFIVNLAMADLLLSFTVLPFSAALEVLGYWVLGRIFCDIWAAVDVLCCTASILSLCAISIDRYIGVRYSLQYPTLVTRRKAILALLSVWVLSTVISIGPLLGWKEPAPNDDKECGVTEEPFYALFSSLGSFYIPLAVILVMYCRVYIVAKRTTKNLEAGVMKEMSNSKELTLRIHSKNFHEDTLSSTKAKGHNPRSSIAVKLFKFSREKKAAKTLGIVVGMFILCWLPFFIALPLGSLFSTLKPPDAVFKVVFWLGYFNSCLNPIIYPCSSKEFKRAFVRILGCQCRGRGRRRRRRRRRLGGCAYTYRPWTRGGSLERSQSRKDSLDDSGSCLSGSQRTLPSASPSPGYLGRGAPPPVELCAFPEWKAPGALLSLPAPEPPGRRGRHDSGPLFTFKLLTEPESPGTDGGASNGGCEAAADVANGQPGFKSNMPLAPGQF
# [4] = target: T1, Alpha-1A adrenergic receptor; assay: In vitro binding affinity at human Alpha-1A adrenergic receptor.; outline: as §1
# [5] = target: T2, Alpha-1D adrenergic receptor; assay: In vitro binding affinity at human Alpha-1D adrenergic receptor.; outline: as §1
# [6] = target: Adrenergic receptor alpha-1 (Homo sapiens) (UniProt P35348+P25100+P35368); assay: Selectivity for alpha 1A-Adrenergic receptors compared to 1D-Adrenergic receptors.; format: protein assay
# Rattus norvegicus = species: Rattus norvegicus; assay: Inhibition of [3H]inositol Phosphate formation by 100 uM norepinephrine in rat hippocampal slices.; format: functional, Hippocampus
# Outline: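 Rat hippocampal slices equilibrated in Krebs-Henseleit buffer (pH 7.4, 95% O2/5% CO2) at 37 °C for 30 min, labeled 60 min with 0.3 µM myo-[2-3H]inositol. LiCl 7 mM added, then 100 µM norepinephrine 10 min later, test compound (1 µM) 5 min before agonist. After 60 min, stopped with chloroform/methanol; [3H]inositol monophosphate isolated by anion exchange, dpm/mg protein, ≥4 determinations.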
SMILES,Ki [1] [nM],Ki [2] [nM],Ki [3] [nM],other results
CCOc1ccccc1N1CCN(CCn2cnc3c4ccccc4nc-3c2O)CC1,9.77,6.03,61.7,
CCc1nc2c3ccccc3nc-2c(O)n1CCN1CCN(c2ccccc2OC)CC1,49,6.92,245,
COc1ccccc1N1CCN(CCn2nc(-c3ccccc3)c3c(C)onc3c2=O)CC1,,,31.1,Ki [4]: 1.4 nM; Ki [5]: 1.5 nM; Ratio [6]: 0.9
CCC(C)c1ccc(N2CCN(CCn3c(=O)[nH]c4c([nH]c5ccccc54)c3=O)CC2)cc1 (configuration not stated),,60.3,,
COc1ccccc1C1CCN(CCn2c(=O)[nH]c3c([nH]c4ccccc43)c2=O)CC1,1.55,0.933,2.88,
CCc1nc2c3ccccc3nc-2c(O)n1CCCN1CCN(c2ccccc2OC)CC1,10.7,12.6,27.5,
CC(C)(C)c1ccc(N2CCN(CCn3c(=O)[nH]c4c([nH]c5ccccc54)c3=O)CC2)cc1,,,,Activity (Rattus norvegicus): 10390 dpm (mg of protein)-1; inhibition at 1 µM [1]: 8%
COc1ccccc1N1CCN(CCCn2cnc3c4ccccc4nc-3c2O)CC1,16.6,16.2,162,
O=c1[nH]c2c([nH]c3ccccc32)c(=O)n1CCN1CCN(c2ccc(C3CCCCC3)cc2)CC1,,,,inhibition at 1 µM [1]: 7%
CC(C)c1ccc(N2CCN(CCn3c(=O)[nH]c4c(sc5ccccc54)c3=O)CC2)cc1,,126,,
CC(C)c1ccc(N2CCN(CCn3cnc4c5ccccc5nc-4c3O)CC2)cc1,> 10000,> 10000,> 10000,
Cc1nc2c3ccccc3nc-2c(O)n1CCN1CCN(c2ccc(C(C)(C)C)cc2)CC1,603,97.7,2040,
O=c1[nH]c2c([nH]c3ccccc32)c(=O)n1CCN1CCN(c2ccccc2O)CC1,8.91,0.631,11.7,
O=c1[nH]c2c([nH]c3ccccc32)c(=O)n1CCN1CCN(c2ccccc2Cl)CC1,4.68,3.63,2.57,
COc1ccccc1N1CCN(CCn2c(=O)[nH]c3c([nH]c4ccccc43)c2=O)CC1,,,1.82,Activity (Rattus norvegicus): 3987 dpm (mg of protein)-1
C=Cc1sc2ccc(Cl)c3c2c1CN(C)CC3,,,,Ratio [6]: 22.5
N#CCc1ccc(N2CCN(CCn3c(=O)[nH]c4c([nH]c5ccccc54)c3=O)CC2)cc1,,10,,
CCCCc1ccc(N2CCN(CCn3c(=O)[nH]c4c([nH]c5ccccc54)c3=O)CC2)cc1,,245,,
Cc1nc2c3ccccc3nc-2c(O)n1CCN1CCN2c3ccccc3OCC2C1 (configuration not stated),> 10000,> 10000,> 10000,
COc1ccccc1N1CCN(CCn2c(C)nc3c4ccccc4nc-3c2O)CC1,,,20.9,
CC(C)c1ccc(N2CCN(CCn3c(=O)[nH]c4c([nH]c5ccccc54)c3=O)CC2)cc1,,35.5,9550,
C[C@H](CN1CCN(c2cc(F)c(F)cc2F)CC1)N1C(=O)CC2(CCCC2)CC1=O,,,,Ki [4]: 294 nM; Ki [5]: 1.6 nM
COc1ccccc1N1CCN(Cn2nc(-c3ccccc3)c3c(C)onc3c2=O)CC1,,,,Ki [5]: 316 nM
COc1cc2c(cc1O)CCN1Cc3c(ccc(O)c3OC)C[C@@H]21,,,360,Ki [4]: 616 nM; Ki [5]: 25 nM; Ratio [6]: 24.6
CCOc1ccccc1N1CCN(CCn2c(=O)[nH]c3c([nH]c4ccccc43)c2=O)CC1,7.24,1.58,14.5,
COc1ccccc1N1CCN(CCn2cnc3c4ccccc4nc-3c2O)CC1,1.41,0.724,13.8,
CC(C)(C)c1ccc(N2CCN(CCn3cnc4c5ccccc5nc-4c3O)CC2)cc1,> 10000,> 10000,> 10000,
O=c1[nH]c2c([nH]c3ccccc32)c(=O)n1CCN1CCN2c3ccccc3OCC2C1 (configuration not stated),7940,126,7760,
COc1ccccc1N1CCN(CCCn2c(C)nc3c4ccccc4nc-3c2O)CC1,4.9,2.57,26.9,
Cc1nc2c3ccccc3nc-2c(O)n1CCN1CCN(c2ccc(C(C)C)cc2)CC1,3550,1700,4070,
